Test results as given in ChEMBL document CHEMBL3098105, “7,7'-Diazaindirubin--a small molecule inhibitor of casein kinase 2 in vitro and in cells” (Bioorg Med Chem, 2014).

Tests used:
Format in all cases: functional, cell-based
MCF7 = test: Antiproliferative activity against human MCF7 cells after 3 days by SRB assay; conditions: MCF7, 72 h
Method in brief: (§1)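 Cells grown at 37 °C, 5% CO2, with 10% heat-inactivated FBS: LXFL529L in RPMI 1640, MCF7 and HT29 in DMEM. Seeded, allowed 24 h growth, then exposed to the drug at various concentrations for 3 days in serum medium. Fixed with TCA for 1 h at 4 °C, stained with 0.4% SRB, eluted in 10 mM Tris pH 10.5, read at 570 nm as % T/C. IC50 taken from dose–response curves of at least three independent experiments.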

HT-29 = test: Antiproliferative activity against human HT-29 cells after 3 days by SRB assay; conditions: HT-29, 72 h; method in brief: as §1
[1] = Antiproliferative activity against human LXFL 529L cells after 3 days by SRB assay; conditions: 72 h; method in brief: as §1

IC50 (MCF7) [µM]	IC50 (HT-29) [µM]	SMILES	IC50 [1] [µM]
4	–	O=C1Nc2ccccc2/C1=C1/Nc2ccccc2C1=O [INDIRUBIN]	9.9
5	> 10	O=C1Nc2ccccc2/C1=C1/Nc2ncccc2C1=O	4.4
> 100	> 100	O=C1/C(=C2\Nc3ncccc3C2=O)Nc2ncccc21	> 100

Further lines, the compound ahead of its results:

SMILES	IC50 (MCF7) [µM]	IC50 (HT-29) [µM]	IC50 [1] [µM]
O=C1Nc2ncccc2/C1=C1\C(=O)Nc2ncccc21	> 100	> 100	> 100
O=C1Nc2ncccc2/C1=C1/Nc2ccccc2C1=O	3	> 10	2.9
